Measurements reported in article PMC3723589 (Channels, 2010).
“And” between values parts separate entries of the source, which are not always exact repeats. Equal values may be shown once. “Also recorded” adds a separate entry of the source. Read-outs that look alike come from different tables or passages of the source. Each block holds one compound with its values, some of them ahead of it.

Legend:
[1] = target: Slo1-Y294V (Mus musculus, UniProt Q08460, Y359V); assay: Block of Slo1-Y294V currents by extracellular CTX or TEA; assay type: cell-based; conditions: TEA up to 10 mM
Method in brief: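 Excised outside-out patches at room temperature (~22–25°C), with blocker applied to the extracellular face by a multi-barrel local perfusion system, one barrel flowing at a time. The extracellular solution was (mM) 140 K-methanesulfonate, 20 KOH, 10 HEPES, 2 MgCl2, pH 7.0. The pipette (cytosolic) solution was 140 K-methanesulfonate, 20 KOH, 10 HEPES, with 10 μM Ca2+ for CTX tests.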

[2] = target: T1, MC13 (Slo1(1-181):Slo3(171-1121)) (Mus musculus, UniProt O54982); assay: Block of MC13; assay type: cell-based; conditions: for effect of extracellular 4-AP on MC13/Slo3 currents: 4-AP up to 100 mM at pH 7.0, pipette pH 8.5
[3] = test system: BK single channels; conditions: symmetrical K+ solutions, cited from earlier work
[4] = target: T2, mouse Slo1 K+ channels (Mus musculus, UniProt Q08460); assay: Block of Slo1 currents, blocker applied extracellularly to outside-out patches; assay type: cell-based
[5] = test system: BK single channels; conditions: symmetrical K+ solutions, cited from earlier work; remark: listed apart in the source
[6] = target: T1, MC13 (Slo1(1-181):Slo3(171-1121)); assay type: cell-based; conditions: pH 8.5
[7] = test system: Slo1/BK-type channels; conditions: read-out: extracellular TEA concentration for blockade (half block); cited from earlier work
[8] = target: T2, mouse Slo1 K+ channels; assay: Block of Slo1 currents, blocker applied cytosolically to inside-out patches; assay type: cell-based; conditions: for zc / zo / zo (zδ) / Kd / zδ: 300 μM Ca2+; for zc / zo / zo (zδ) / Kd: pH 8.5
[9] = test system: sperm; conditions: TEA at 2.5–10 mM; cited from earlier work
[10] = target: T3, mouse Slo3 K+ channels (Mus musculus, UniProt O54982); assay: Block of Slo3 currents by extracellular blockers; assay type: cell-based
T3 sequence (O54982 171-1121 limits assumed): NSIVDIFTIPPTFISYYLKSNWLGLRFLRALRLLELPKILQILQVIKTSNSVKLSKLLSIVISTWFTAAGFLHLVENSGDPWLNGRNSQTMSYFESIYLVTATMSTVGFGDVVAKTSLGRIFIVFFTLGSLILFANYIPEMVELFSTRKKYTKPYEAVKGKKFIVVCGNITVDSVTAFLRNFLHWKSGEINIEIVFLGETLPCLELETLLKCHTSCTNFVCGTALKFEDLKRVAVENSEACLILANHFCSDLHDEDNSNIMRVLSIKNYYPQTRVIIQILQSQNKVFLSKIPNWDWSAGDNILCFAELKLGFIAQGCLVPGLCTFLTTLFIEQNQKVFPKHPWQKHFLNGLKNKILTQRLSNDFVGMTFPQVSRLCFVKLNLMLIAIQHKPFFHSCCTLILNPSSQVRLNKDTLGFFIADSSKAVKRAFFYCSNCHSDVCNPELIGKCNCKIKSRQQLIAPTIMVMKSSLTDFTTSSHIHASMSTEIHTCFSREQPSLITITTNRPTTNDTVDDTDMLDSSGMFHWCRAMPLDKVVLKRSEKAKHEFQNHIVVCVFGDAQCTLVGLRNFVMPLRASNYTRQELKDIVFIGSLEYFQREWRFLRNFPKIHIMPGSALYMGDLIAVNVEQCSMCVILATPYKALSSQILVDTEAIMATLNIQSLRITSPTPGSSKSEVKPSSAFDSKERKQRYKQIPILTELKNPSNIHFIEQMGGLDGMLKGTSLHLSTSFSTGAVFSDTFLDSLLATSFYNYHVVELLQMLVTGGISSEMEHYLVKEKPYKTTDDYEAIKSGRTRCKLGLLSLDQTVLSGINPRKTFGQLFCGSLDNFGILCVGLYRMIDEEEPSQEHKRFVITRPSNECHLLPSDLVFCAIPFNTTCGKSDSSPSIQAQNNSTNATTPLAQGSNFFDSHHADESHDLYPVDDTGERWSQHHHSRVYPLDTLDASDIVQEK

[11] = test system: MC13 (Slo1(1-181):Slo3(171-1121)); assay: Block of MC13; assay type: cell-based, mouse; conditions: at 0 mV
[12] = test system: human sperm; conditions: cited from earlier work
[13] = target: T4, mouse Slo3 K+ channels (Mus musculus, UniProt O54982); assay type: cell-based
T4 sequence (O54982 1-1121): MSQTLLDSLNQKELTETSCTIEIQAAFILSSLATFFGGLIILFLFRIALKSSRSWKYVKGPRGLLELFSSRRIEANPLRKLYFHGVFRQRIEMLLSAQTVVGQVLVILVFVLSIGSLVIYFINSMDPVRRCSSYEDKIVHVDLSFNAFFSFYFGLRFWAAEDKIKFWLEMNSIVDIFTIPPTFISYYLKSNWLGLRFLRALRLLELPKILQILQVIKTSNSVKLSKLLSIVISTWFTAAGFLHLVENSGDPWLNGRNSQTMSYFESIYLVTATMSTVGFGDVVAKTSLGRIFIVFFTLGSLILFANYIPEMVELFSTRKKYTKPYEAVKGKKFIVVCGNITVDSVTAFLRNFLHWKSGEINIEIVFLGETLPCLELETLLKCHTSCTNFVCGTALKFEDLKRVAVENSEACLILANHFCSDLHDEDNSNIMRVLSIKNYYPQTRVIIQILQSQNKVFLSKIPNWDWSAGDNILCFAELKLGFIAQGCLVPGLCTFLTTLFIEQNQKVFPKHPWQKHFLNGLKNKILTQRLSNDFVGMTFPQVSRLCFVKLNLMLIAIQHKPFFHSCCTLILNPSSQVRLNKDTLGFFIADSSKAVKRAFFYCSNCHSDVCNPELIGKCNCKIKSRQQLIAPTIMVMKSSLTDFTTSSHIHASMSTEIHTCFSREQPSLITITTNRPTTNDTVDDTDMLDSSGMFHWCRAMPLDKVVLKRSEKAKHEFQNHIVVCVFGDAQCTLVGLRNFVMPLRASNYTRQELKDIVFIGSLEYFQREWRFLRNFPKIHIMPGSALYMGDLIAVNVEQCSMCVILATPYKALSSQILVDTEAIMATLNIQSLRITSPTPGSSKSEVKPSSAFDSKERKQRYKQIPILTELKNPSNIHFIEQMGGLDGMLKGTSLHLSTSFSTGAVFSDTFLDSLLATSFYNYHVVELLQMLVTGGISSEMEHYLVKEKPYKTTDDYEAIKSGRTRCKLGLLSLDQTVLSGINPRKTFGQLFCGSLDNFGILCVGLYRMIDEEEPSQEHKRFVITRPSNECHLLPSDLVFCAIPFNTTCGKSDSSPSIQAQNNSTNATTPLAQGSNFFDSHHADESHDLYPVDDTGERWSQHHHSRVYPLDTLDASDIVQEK

[14] = test system: murine sperm; conditions: cited from earlier work
[15] = pK and percent protonation of tertiary amines; assay type: physicochemical; conditions: calculated from pK 9.2
[16] = read-out: Kb, block by cytosolic TEA
[17] = cytosolic TEA, 0 Ca2+, fit OB-CB (2a) 2 params
[18] = cytosolic TEA, fit OB-CB (2') 4 params
[19] = cytosolic TEA, fit OB-CB (2a) 2 params
[20] = cytosolic 4-AP, fit OB-CB (2a) 2 params
[21] = cytosolic 4-AP, fit OB-CB (2') 4 params

T2 sequence (Q08460 66-1209 limits assumed): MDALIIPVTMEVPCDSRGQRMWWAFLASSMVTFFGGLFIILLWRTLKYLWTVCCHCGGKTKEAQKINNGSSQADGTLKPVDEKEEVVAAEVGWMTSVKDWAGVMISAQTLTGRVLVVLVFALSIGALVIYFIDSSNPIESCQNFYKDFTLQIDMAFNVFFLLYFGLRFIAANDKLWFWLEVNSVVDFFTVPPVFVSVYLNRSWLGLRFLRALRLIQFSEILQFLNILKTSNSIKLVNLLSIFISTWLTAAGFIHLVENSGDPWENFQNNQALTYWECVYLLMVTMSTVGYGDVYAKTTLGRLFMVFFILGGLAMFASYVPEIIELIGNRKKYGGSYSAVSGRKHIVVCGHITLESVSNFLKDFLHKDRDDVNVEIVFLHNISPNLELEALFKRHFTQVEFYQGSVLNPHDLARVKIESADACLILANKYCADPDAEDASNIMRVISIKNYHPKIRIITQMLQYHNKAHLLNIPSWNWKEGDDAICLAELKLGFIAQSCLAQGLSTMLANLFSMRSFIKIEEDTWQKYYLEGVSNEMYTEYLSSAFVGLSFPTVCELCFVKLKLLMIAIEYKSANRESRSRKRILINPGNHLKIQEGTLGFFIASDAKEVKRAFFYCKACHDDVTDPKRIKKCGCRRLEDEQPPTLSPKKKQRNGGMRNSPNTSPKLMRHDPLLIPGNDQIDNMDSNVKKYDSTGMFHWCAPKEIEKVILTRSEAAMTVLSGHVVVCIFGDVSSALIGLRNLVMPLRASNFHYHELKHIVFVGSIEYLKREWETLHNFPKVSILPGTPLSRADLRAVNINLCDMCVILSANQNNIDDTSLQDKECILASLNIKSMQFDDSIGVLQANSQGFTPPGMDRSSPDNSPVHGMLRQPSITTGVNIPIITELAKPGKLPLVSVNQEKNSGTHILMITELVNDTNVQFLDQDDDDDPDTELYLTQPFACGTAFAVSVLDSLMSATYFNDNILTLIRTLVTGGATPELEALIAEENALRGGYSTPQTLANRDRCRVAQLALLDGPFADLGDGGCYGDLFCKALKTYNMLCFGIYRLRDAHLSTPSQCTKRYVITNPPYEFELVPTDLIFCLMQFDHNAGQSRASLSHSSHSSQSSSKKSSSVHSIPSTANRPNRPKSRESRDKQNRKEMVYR
T1 sequence (Q08460 66-246 partner, one chain of several): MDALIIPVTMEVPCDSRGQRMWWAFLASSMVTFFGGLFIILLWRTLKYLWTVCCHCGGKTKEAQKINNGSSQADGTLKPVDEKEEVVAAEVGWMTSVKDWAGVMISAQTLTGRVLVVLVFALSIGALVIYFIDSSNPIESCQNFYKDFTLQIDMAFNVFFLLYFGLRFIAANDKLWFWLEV
Slo1-Y294V, sequence (Q08460 66-1209 Y359V limits assumed): as the sequence (Q08460 66-1209 limits assumed) above, with Y294V counted along it

effect of extracellular TEA on Slo1-Y294V [1]: lack of effect
block of Slo1 current ([4]; 250 μM extracellular TEA, at 0 mV): about 50%
zo ([4]; extracellular TEA, 300 μM Ca2+, pH 8.5, fit OB-CB (2') 4 params (zc fixed 0)): 0.23 ± 0.04 e
zc (voltage-dependence of closed state block) ([4]; extracellular TEA, 300 μM Ca2+, pH 8.5, fit OB-CB (2a) 2 params): 0.23 ± 0.02 e
zo (voltage-dependence of open state block) ([4]; extracellular TEA, pipette 300 μM Ca2+, pH 8.5, fit OB (1a) 2 params): 0.34 ± 0.02 e
Kd ([4]; read-out: Kbc (affinity of blocker to closed state), extracellular TEA, 300 μM Ca2+, pH 8.5, fit OB-CB (2a) 2 params): 0.174 ± 0.008 mM
Kd ([4]; read-out: Kbo (affinity of blocker to open state), extracellular TEA, pipette 300 μM Ca2+, pH 8.5, fit OB (1a) 2 params): 0.132 ± 0.0069 mM
zc ([6]; cytosolic TEA, 0 Ca2+, fit OB-CB (2') 4 params (zo fixed 0)): 0.06 ± 0.20 e
zc [6, 17]: 0.05 ± 0.02 e
zo (z) [6, 17]: 0.05 ± 0.02 e
Kd ([6]; read-out: Kbc, cytosolic TEA, 0 Ca2+, fit OB-CB (2') zo = zc = 0 e): 2.36 ± 0.42 mM
Kd ([6]; read-out: Kbc, cytosolic TEA, 0 Ca2+, fit OB-CB (2a) 2 params): 2.01 ± 0.29 mM
Kb ([6]; read-out: Kbo (Kb), cytosolic TEA, 0 Ca2+, fit OB-CB (2a) 2 params): 2.01 ± 0.29 mM
Kd ([6]; read-out: Kbo, cytosolic TEA, 0 Ca2+, fit OB (1a) zo = 0 e): 0.33 ± 0.01 mM
Kd ([6]; read-out: Kbo, cytosolic TEA, 0 Ca2+, fit OB-CB (2') zo = zc = 0 e): 0.56 ± 0.06 mM
zc [8, 18]: 0.57 ± 0.32 e
zo [8, 18]: 0.16 ± 0.20 e
zc [8, 19]: 0.22 ± 0.02 e
zo [8, 19]: 0.22 ± 0.02 e
zo (zδ) ([8]; cytosolic TEA, open channel block OB (1a) 2 params): 0.15 ± 0.02 e
Kd ([8]; read-out: Kbc, cytosolic TEA, fit OB-CB (2') 4 params): 61.4 ± 34.8 mM
Kd ([8]; read-out: Kbc, cytosolic TEA, fit OB-CB (2a) 2 params): 73.5 ± 4.5 mM
Kd ([8]; read-out: Kbo, cytosolic TEA, fit OB-CB (2') 4 params): 78.6 ± 22.6 mM
Kd ([8]; read-out: Kbo, cytosolic TEA, fit OB-CB (2a) 2 params): 73.5 ± 4.5 mM
block of Slo3 [10]: resistant to block
SMILES: CC[N+](CC)(CC)CC [TEA, tetraethylammonium]
effect of extracellular TEA on MC13 ([2]; TEA up to 10 mM): only minor effects; also recorded: minimal effect
Kb [3, 16]: 34.7 mM
zδ [3]: 0.27 e
Kb [5, 16]: 60 mM
zδ [5]: 0.26 e
IC50 [7]: 0.2 to 0.3 mM
effects on sperm function [9]: not produced

SMILES: Nc1ccncc1 [4-AP, 4-aminopyridine]
effect of extracellular 4-AP on MC13/Slo3 currents [2]: relatively insensitive; also recorded: little effect; also recorded: essentially no blocking effect
effect of extracellular 4-AP on MC13/Slo3 currents ([2]; listed as 4-APo): without effect
difference in affinity of Slo1 and Slo3 channels for extracellular 4-AP [11]: at least 20 fold
zo ([4]; extracellular 4-AP, 300 μM Ca2+, pH 8.5, fit OB-CB (2a) 2 params): 0.48 ± 0.04 e
zc ([6]; cytosolic 4-AP, fit OB-CB (2') 4 params (zo fixed 0)): 0.26 + 1.05 e
zo [6, 20]: 0.17 ± 0.02 e
zo (zδ) ([6]; cytosolic 4-AP, open channel block OB (1a) 2 params): 0.02 ± 0.03 e
concentration disrupting volume regulation [12]: 1 to 4 mM
zδ ([8]; cytosolic 4-AP at pH 7.0, Scheme 1a (Fig. 7C)): 0.17 ± 0.01 e and 0.18 ± 0.02 e
zδ ([8]; cytosolic 4-AP at pH 8.5, Scheme 1a (Fig. 7D)): 0.05 ± 0.06 e
zδ ([8]; cytosolic 4-AP at pH 8.5, state-independent Scheme 2a (Fig. 7D)): 0.11 ± 0.03 e
zc [8, 21]: 0.33 ± 0.32 e
zo [8, 21]: 0.12 ± 0.03 e
zc [8, 20]: 0.10 ± 0.02 e
zo (zδ) ([8]; cytosolic 4-AP, state-independent OB-CB (2a) 2 params): 0.10 ± 0.02e e
z(p) ([8]; cytosolic 4-AP, pH 7.0 and 8.5 fit simultaneously with two-site Scheme 3): 0.19 ± 0.02 e
zo ([13]; cytosolic 4-AP, pH 8.5, fit OB-CB (2a) 2 params): 0.16 ± 0.01 e
Slo3 more sensitive than Slo1 to cytosolic 4-AP ([13]; open channel block): 10–15 fold
concentration disrupting volume regulation [14]: 1 to 4 mM
percent protonated ([15]; 4-AP at pH 7.0): 99.4%
percent protonated ([15]; 4-AP at pH 8.5): 83.4%
